Test results published in publication PMC8268672 (Bioorganic Chemistry, 2021).
Values after ≈ are worked out from the molar mass of the structure shown. Where two headings read alike, the source gives them in different places.

Key:
[1] = test system: Aspergillus fumigatus (NCIM 2081); assay: MIC, broth microdilution; assay type: cell-based; details: NCIM2081, read-out: Minimum inhibitory concentration (MIC), AF
Procedure, shortened: (§1)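 Antifungal MICs by CLSI broth microdilution in Sabouraud liquid medium. Test compounds and standard drugs are serially diluted two-fold from 512 to 0.25. The fungal broth culture is grown 24 h at 35 °C to a 0.5 McFarland turbidity, then adjusted with sterile solution to the final inoculum.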

[2] = test system: Influenza A/H1N1 A/Ned/378/05; assay: CPE reduction assay in MDCK cells; assay type: cell-based; details: Influenza A virus
[3] = test system: Escherichia coli (ATCC 8739); assay: MIC, broth microdilution; assay type: cell-based; details: ATCC8739, read-out: Minimum inhibitory concentration (MIC), EC
Procedure, shortened: (§2)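 Broth microdilution per CLSI in Mueller-Hinton broth, using two-fold serial dilutions of test compound and reference drugs from 512 to 0.25. Bacterial broth cultures were grown 2-6 h to 0.5 McFarland turbidity, then diluted with sterile solution to the final inoculum. MIC is reported in µg/mL.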

[4] = test system: Bacillus cereus (NCIM-2458); assay: Agar disk diffusion, inhibition zone; assay type: cell-based; details: 100 µg/8 mm disc, triplicate, mean ± SD
[5] = test system: Streptococcus pneumonia (ATCC 49619); assay: Agar disk diffusion, inhibition zone; assay type: cell-based; details: 100 µg/8 mm disc, triplicate, mean ± SD
Coxsackie virus B4 = assay: CPE reduction assay in Vero cells; assay type: cell-based; details: Enterovirus B, read-out: Antiviral EC50, Coxsackie virus B4
Vero cells = details: Vero cell cultures; microscopically detectable alteration of normal cell morphology
[6] = test system: Aspergillus fumigatus (NCIM 2081); assay: Agar disk diffusion, inhibition zone; assay type: cell-based; details: 100 µg/8 mm disc, triplicate, mean ± SD
[7] = test system: Pseudomonas aeruginosa (MCCB 0035); assay: Agar disk diffusion, inhibition zone; assay type: cell-based; details: 100 µg/8 mm disc, triplicate, mean ± SD
MT4 cells = details: MT4 cell cultures; colorimetric MTT cell viability assay
[8] = test system: Aspergillus niger (NCIM 2191); assay: MIC, broth microdilution; assay type: cell-based; details: NCIM2191, read-out: Minimum inhibitory concentration (MIC), AN
Procedure, shortened: as §1

Vaccinia virus = assay: microbe, parasite or virus in culture; assay type: cell-based; details: Orthopoxvirus vaccinia, HEL, read-out: Antiviral EC50, Vaccinia virus
Para-influenza-3 virus = assay: CPE reduction assay in Vero cells; assay type: cell-based, Parainfluenza-3 virus; details: Vero, read-out: Antiviral EC50, Para-influenza-3 virus
[9] = test system: Staphylococcus aureus (ATCC 29213); assay: Agar disk diffusion, inhibition zone; assay type: cell-based; details: 100 µg/8 mm disc, triplicate, mean ± SD
Procedure, shortened: (§3)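 Agar disk diffusion on Mueller-Hinton agar plates seeded with a standard bacterial suspension. Test compound stock in DMSO, diluted with distilled water; 8 mm sterile filter-paper discs soaked in the solution. Ampicillin was the reference. Plates incubated at 35 °C for 24 h, in triplicate. Read-out is the average inhibition-zone diameter (mm) around each disc.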

[10] = test system: Klebsiella aerogenes (NCIM-2098); assay: MIC, broth microdilution; assay type: cell-based; details: NCIM2098, read-out: Minimum inhibitory concentration (MIC), KA
Procedure, shortened: (§4)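 Antibacterial MICs by CLSI broth microdilution in Mueller-Hinton broth. Test compounds and standard drugs are serially diluted two-fold from 512 to 0.25. The bacterial broth culture is grown 2-6 h to a 0.5 McFarland turbidity, then adjusted with sterile solution to the final inoculum.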

[11] = test system: Lactobacillus casei (NCIM-2651); assay: Agar disk diffusion, inhibition zone; assay type: cell-based; details: 100 µg/8 mm disc, triplicate, mean ± SD
[12] = test system: Candida albicans (NCIM 2087); assay: Agar disk diffusion, inhibition zone; assay type: cell-based; details: 100 µg/8 mm disc, triplicate, mean ± SD
[13] = test system: Klebsiella aerogenes (NCIM-2098); assay: Agar disk diffusion, inhibition zone; assay type: cell-based; details: 100 µg/8 mm disc, triplicate, mean ± SD
[14] = test system: Influenza A/H3N2 A/HK/7/87; assay: CPE reduction assay in MDCK cells; assay type: cell-based; details: Influenza A virus
Influenza B B/Ned/537/05 = assay: CPE reduction assay in MDCK cells; assay type: cell-based; details: Influenza B virus, read-out: Antiviral EC50, Influenza B B/Ned/537/05, MTS
[15] = test system: Aspergillus niger (NCIM 2191); assay: Agar disk diffusion, inhibition zone; assay type: cell-based; details: 100 µg/8 mm disc, triplicate, mean ± SD
Procedure, shortened: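 For the fungal strain, discs soaked in test compound solution (DMSO stock diluted with distilled water) sat on seeded Mueller-Hinton agar. Clotrimazole was the reference. Incubation ran 48 h at 35 °C, in triplicate. Zone of growth inhibition recorded in mm as the mean diameter around each disc.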

Reovirus-1 = assay: CPE reduction assay in Vero cells; assay type: cell-based; details: read-out: Antiviral EC50, Reovirus-1
Adeno virus-2 = assay: CPE reduction assay in HEL cells; assay type: cell-based; details: read-out: Antiviral EC50, Adeno virus-2
Yellow Fever virus = assay: microbe, parasite or virus in culture; assay type: cell-based; details: Yellow fever virus, Vero, read-out: Antiviral EC50, Yellow Fever virus
[16] = test system: Pseudomonas aeruginosa (MCCB 0035); assay: MIC, broth microdilution; assay type: cell-based; details: read-out: Minimum inhibitory concentration (MIC), PA
Procedure, shortened: as §2

[17] = test system: Bacillus cereus (NCIM-2458); assay: MIC, broth microdilution; assay type: cell-based; details: NCIM2458, read-out: Minimum inhibitory concentration (MIC), BC
Procedure, shortened: as §2

[18] = test system: Cryptococcus neoformans (ATCC 9011); assay: MIC, broth microdilution; assay type: cell-based; details: ATCC9011, read-out: Minimum inhibitory concentration (MIC), CN
Procedure, shortened: as §1

Human Coronavirus (229E) = assay: CPE reduction assay in HEL cells; assay type: cell-based; details: read-out: Antiviral EC50, Human Coronavirus (229E)
[19] = test system: Human embryonic lung (HEL) cells; details: HEL cell cultures; microscopically detectable alteration of normal cell morphology
[20] = test system: Madin Darby canine kidney (MDCK) cells; details: dog
Sindbis virus = assay: CPE reduction assay in Vero cells; assay type: cell-based; details: read-out: Antiviral EC50, Sindbis virus
Punta Toro virus = assay: CPE reduction assay in Vero cells; assay type: cell-based; details: read-out: Antiviral EC50, Punta Toro virus
[21] = test system: Escherichia coli (ATCC 8739); assay: Agar disk diffusion, inhibition zone; assay type: cell-based; details: 100 µg/8 mm disc, triplicate, mean ± SD
Procedure, shortened: as §3

[22] = test system: Salmonella typhimurium (NCIM-2501); assay: Agar disk diffusion, inhibition zone; assay type: cell-based; details: 100 µg/8 mm disc, triplicate, mean ± SD
[23] = test system: Cryptococcus neoformans (ATCC 9011); assay: Agar disk diffusion, inhibition zone; assay type: cell-based; details: 100 µg/8 mm disc, triplicate, mean ± SD
[24] = test system: Staphylococcus aureus (ATCC 29213); assay: MIC, broth microdilution; assay type: cell-based; details: ATCC29213, read-out: Minimum inhibitory concentration (MIC), SA
Procedure, shortened: as §4

[25] = test system: Candida albicans (NCIM 2087); assay: MIC, broth microdilution; assay type: cell-based; details: NCIM2087, read-out: Minimum inhibitory concentration (MIC), CA
Procedure, shortened: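 CLSI broth microdilution in Sabouraud liquid medium, with test compound two-fold serially diluted from 512 to 0.25. Fungal broth culture grown 24 h at 35 °C to 0.5 McFarland turbidity, then adjusted with sterile solution to a final […] inoculum. MIC expressed in µg/mL.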

[26] = read-out: Antiviral EC50, Influenza A/H1N1 A/Ned/378/05, MTS
[27] = read-out: Antiviral EC50, Influenza A/H1N1 A/Ned/378/05, visual CPE score
[28] = read-out: Antiviral EC50, Influenza A/H3N2 A/HK/7/87, MTS
[29] = read-out: Antiviral EC50, Influenza A/H3N2 A/HK/7/87, visual CPE score

Structure (SMILES)	MIC [1]	EC50 [2, 26]	EC50 [2, 27]	MIC [3]	Diameter of growth inhibition zone, BC [4]	Diameter of growth inhibition zone, SP [5]	EC50 (Coxsackie virus B4)	Minimum cytotoxic conc. (Vero cells)	Diameter of growth inhibition zone, AF [6]	Diameter of growth inhibition zone, PA [7]	Minimum cytotoxic conc. (MT4 cells)	MIC [8]	EC50 (Vaccinia virus)	EC50 (Para-influenza-3 virus)	Diameter of growth inhibition zone, SA [9]	MIC [10]	Diameter of growth inhibition zone, LC [11]	Diameter of growth inhibition zone, CA [12]	Diameter of growth inhibition zone, KA [13]	EC50 [14, 28]	also measured
Cc1ccc(S(=O)(=O)N2C(=O)CSC2c2ccc(O)cc2)cc1 (stereo not drawn) [5m, 2-(4-Hydroxyphenyl)-3-[(4-methylphenyl)sulfonyl]-1,3-thiazolidin-4-one]	128 µg/mL (≈ 366 µM)	> 100 µM	> 100 µM	16 µg/mL (≈ 45.8 µM)	10 ± 0.6 mm	12 ± 2.1 mm	> 100 µM	>100 µM	10 ± 1.2 mm	15.2 ± 0.96 mm	>125 µM	64 µg/mL (≈ 183 µM)	> 100 µM	> 100 µM	13 ± 0.63 mm	64 µg/mL (≈ 183 µM)	14 ± 0.64 mm	15 ± 0.35 mm	10 ± 0.4 mm	> 100 µM	EC50 [14, 29]: > 100 µM; EC50 (Influenza B B/Ned/537/05): > 100 µM; Diameter of growth inhibition zone, AN [15]: 13 ± 0.6 mm; EC50 (Reovirus-1): > 100 µM; EC50 (Adeno virus-2): > 100 µM; EC50 (Yellow Fever virus): > 100 µM; MIC [16]: 16 µg/mL (≈ 45.8 µM); MIC [17]: 64 µg/mL (≈ 183 µM); MIC [18]: 64 µg/mL (≈ 183 µM); EC50 (Human Coronavirus (229E)): > 100 µM; Minimum cytotoxic conc. [19]: >100 µM; Cytotoxicity, Minimum cytotoxic conc. [20]: >100 µM; EC50 (Sindbis virus): > 100 µM; EC50 (Punta Toro virus): > 100 µM; Diameter of growth inhibition zone, EC [21]: 15.9 ± 0.23 mm; Diameter of growth inhibition zone, ST [22]: 12 ± 0.4 mm; Diameter of growth inhibition zone, CN [23]: 13 ± 1.4 mm; MIC [24]: 32 µg/mL (≈ 91.6 µM); MIC [25]: 32 µg/mL (≈ 91.6 µM)
Cc1ccc(S(=O)(=O)N2C(=O)CSC2c2ccccc2F)cc1 (stereo not drawn) [5h, 2-(2-Fluorophenyl)-3-[(4-methylphenyl)sulfonyl]-1,3-thiazolidin-4-one]	16 µg/mL (≈ 45.5 µM)	> 100 µM	> 100 µM	4 µg/mL (≈ 11.4 µM)	14 ± 0.62 mm	10 ± 1.7 mm	> 100 µM	>100 µM	15 ± 1.2 mm	20 ± 0.6 mm	111 µM	32 µg/mL (≈ 91.1 µM)	> 100 µM	> 100 µM	19 ± 1.1 mm	64 µg/mL (≈ 182 µM)	19 ± 1.2 mm	15 ± 0.56 mm	10 ± 0.5 mm	> 100 µM	EC50 [14, 29]: > 100 µM; EC50 (Influenza B B/Ned/537/05): > 100 µM; Diameter of growth inhibition zone, AN [15]: 12 ± 0.66 mm; EC50 (Reovirus-1): > 100 µM; EC50 (Adeno virus-2): > 100 µM; EC50 (Yellow Fever virus): > 100 µM; MIC [16]: 8 µg/mL (≈ 22.8 µM); MIC [17]: 16 µg/mL (≈ 45.5 µM); MIC [18]: 8 µg/mL (≈ 22.8 µM); EC50 (Human Coronavirus (229E)): > 100 µM; Minimum cytotoxic conc. [19]: >100 µM; Cytotoxicity, Minimum cytotoxic conc. [20]: >100 µM; EC50 (Sindbis virus): > 100 µM; EC50 (Punta Toro virus): > 100 µM; Diameter of growth inhibition zone, EC [21]: 23.8 ± 0.9 mm; Diameter of growth inhibition zone, ST [22]: 14 ± 1.3 mm; Diameter of growth inhibition zone, CN [23]: 19 ± 1.1 mm; MIC [24]: 8 µg/mL (≈ 22.8 µM); MIC [25]: 32 µg/mL (≈ 91.1 µM)
Cc1ccc(S(=O)(=O)N2C(=O)CSC2c2ccc(Cl)cc2)cc1 (stereo not drawn) [5g, 2-(4-Chlorophenyl)-3-[(4-methylphenyl)sulfonyl]-1,3-thiazolidin-4-one]	16 µg/mL (≈ 43.5 µM)	> 100 µM	> 100 µM	4 µg/mL (≈ 10.9 µM)	18 ± 0.33 mm	12 ± 1.43 mm	> 100 µM	>100 µM	13 ± 0.63 mm	24 ± 1.5 mm	>125 µM	8 µg/mL (≈ 21.7 µM)	> 100 µM	> 100 µM	22 ± 0.63 mm	32 µg/mL (≈ 87 µM)	14 ± 0.4 mm	20 ± 1.5 mm	12 ± 0.12 mm	> 100 µM	EC50 [14, 29]: > 100 µM; EC50 (Influenza B B/Ned/537/05): > 100 µM; Diameter of growth inhibition zone, AN [15]: 18 ± 1.1 mm; EC50 (Reovirus-1): > 100 µM; EC50 (Adeno virus-2): > 100 µM; EC50 (Yellow Fever virus): > 100 µM; MIC [16]: 8 µg/mL (≈ 21.7 µM); MIC [17]: 8 µg/mL (≈ 21.7 µM); MIC [18]: 16 µg/mL (≈ 43.5 µM); EC50 (Human Coronavirus (229E)): > 100 µM; Minimum cytotoxic conc. [19]: >100 µM; Cytotoxicity, Minimum cytotoxic conc. [20]: >100 µM; EC50 (Sindbis virus): > 100 µM; EC50 (Punta Toro virus): > 100 µM; Diameter of growth inhibition zone, EC [21]: 23 ± 0.32 mm; Diameter of growth inhibition zone, ST [22]: 12 ± 0.9 mm; Diameter of growth inhibition zone, CN [23]: 12 ± 1.8 mm; MIC [24]: 4 µg/mL (≈ 10.9 µM); MIC [25]: 8 µg/mL (≈ 21.7 µM)
